What all share (type): functional
For assay [1], the system named is Mycobacteroides abscessus. In words: Antibacterial activity against Mycobacterium abscessus CIP_PIPD1 harboring MAB_4508 g925c/A309P mutant after 3 to 5 days by two fold serial dilution method. In outline: (§1)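 Broth microdilution in cation-adjusted Mueller−Hinton broth per CLSI; inoculum 5 × 10^6 CFU/mL of exponential-phase bacteria; two-fold serial dilutions, solvent-only wells as control; 30 °C for 3−5 days; MIC read visually and confirmed by absorbance at 560 nm; triplicate on three independent occasions.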

Assay [2] has as its system Mycobacteroides abscessus. In words: Antibacterial activity against non CF patient derived Mycobacterium abscessus subsp. abscessus isolate CIP104536 smooth variant after 3 to 5 days by two fold serial dilution method. In outline: as §1
Assay [3] deals with Mycobacteroides abscessus. Put plainly: Antibacterial activity against Mycobacterium abscessus CIP_OK4-10 harboring MAB_4508 g925c/A309P mutant after 3 to 5 days by two fold serial dilution method. In outline: as §1
The test system of assay [4] is Mycobacteroides abscessus. In words: Antibacterial activity against Mycobacterium abscessus CIP104536 smooth variant assessed as reduction in viable colony forming unit at 8 ug/ml after 4 days by time-kill assay. In outline:
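Set up as microdilution MIC plates in cation-adjusted Mueller−Hinton broth with smooth CIP 104536; serial dilutions plated after 0, 24, 48, 72 and 96 h of drug exposure; CFU counted after 4 days at 30 °C; mean of triplicate log10 values, representative of three independent experiments.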

Assay [5] deals with Mycobacteroides abscessus. Put plainly: Antibacterial activity against Mycobacterium abscessus CIP104536 smooth variant expressing tdTomato infected in PMA activated THP-1 macrophages assessed as protection against […] infection after 4 days post treatment by microscopic method. In outline: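 THP-1 macrophages, PMA-differentiated, infected with tdTomato-expressing M. abscessus, amikacin-treated and drug-exposed as in the CFU assay; at 96 h, bacteria-containing macrophages counted under fluorescence microscopy (4297 total cells) to give percentage of infected cells.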

The test system of assay [6] is Mycobacteroides abscessus. In words: Antibacterial activity against Mycobacterium abscessus CIP104536 smooth variant infected in PMA activated THP-1 macrophages assessed as reduction in viable colony forming unit at 96 ug/ml measured upto 4 days post treatment by fluorescence microscopic method. In outline:
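THP-1 cells in RPMI with 10% FBS, differentiated with 20 ng/mL PMA for 48 h at 37 °C; infected at MOI 1:2 for 2 h under 5% CO2; washed, 200 μg/mL amikacin for 1 h, washed; drug medium renewed daily; lysed in 1% Triton X100 at 0, 48, 96 h and plated for CFU; triplicates, two independent experiments.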

In brackets after ≈: the same amount, converted by molar mass. Activity calls are given as the source filed them. The rule behind the calls is not given here.

Take `Cc1ccccc1CN1CCC(O)(c2ccc(Cl)c(C(F)(F)F)c2)CC1`: the results for the MIC in assay [1], in assay [2] and in assay [3] were 8 µg/mL (≈ 20.8 µM), 0.125 µg/mL (≈ 0.326 µM) and 8 µg/mL (≈ 20.8 µM), respectively.

Regarding `C[C@@H](O)[C@H]1C(=O)N2C(C(=O)O)=C(SCCNC=N)C[C@H]12`, the outcome in assay [4], in assay [5] and in assay [6] was Active.

For the origin of these results see ChEMBL document CHEMBL4014347, “Targeting Mycolic Acid Transport by Indole-2-carboxamides for the Treatment of Mycobacterium abscessus Infections” (J Med Chem, 2017).
